Test [1] in a line: inhibitors of TNFa-induced NFkB p65 translocation, primary screen, imaging, HUVEC, MLSMR starter and 10KST1 sets (AID 438;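 active = inhibition above 20% together with a positive visual image hit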;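 also: compound added about 3h40 before a 20 min TNFalpha stimulation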;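 as to inhibition: signal is the nuclear over cytoplasmic p65 intensity ratio per well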). Conditions: HUVEC TNFa-induced p65 nuclear translocation; cell count: measured here: nuclei count (cytotoxicity indicator), at 2.08 µM; inhibition: at 2 µM, stronger effect = higher value, 0% TNFa-plus-vehicle, 100% no-TNFa wells.
The nature of test [2]: reduction of polyQ htt aggregates in cells – imaging, exon1htt(103Q)mCFP cells, high-content imaging, primary screen (AID 483).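 Also: compound exposure lasted 3 days before fixation.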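 As to nuclei count: percent of the per-plate median nuclei count of sample wells.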 To be noted: exon1htt(103Q)mCFP cell line, aggregate imaging, at 2 µM; inhibition of aggregation: stronger effect = higher value; nuclei count: measured here: cell count, toxicity.
A short description of test [3]: endothelial E-selectin expression blockers – imaging, HUVEC, immunofluorescence, MLSMR starter and 10KST1 sets, primary screen (AID 487;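 active = visually confirmed hit in the image check and inhibition above 20%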;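 as to inhibition: signal is fraction of cell area covered by stained E-selectin grains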;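 as to nuclei count: 100% = median nuclei count of all wells on the same plate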). Conditions: HUVEC TNFalpha-induced E-selectin immunofluorescence imaging, at 2 µM; inhibition: stronger effect = higher value; nuclei count: measured here: cell number, toxicity.
Test [4] deals with Voltage-gated potassium channel subunit beta-2 (Rattus norvegicus) (UniProt P62483). The experiment in a line: inhibitors of rat Kvbeta2 reductase activity – biochemical, NADPH fluorescence, primary screen (AID 622;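 active = fluorescence slope higher than the sample average by over 3 SD, cut at about -0.22 in these data, passing the limit was not always enough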;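 also: slope of raw intensity against log time taken from 70 to 1610 s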). Conditions: recombinant KvBeta, 4-cyanobenzaldehyde reduction, at 10 µM, stronger effect = higher value.
Chain of Voltage-gated potassium channel subunit beta-2 (Rattus norvegicus) (P62483 whole entry, looked up): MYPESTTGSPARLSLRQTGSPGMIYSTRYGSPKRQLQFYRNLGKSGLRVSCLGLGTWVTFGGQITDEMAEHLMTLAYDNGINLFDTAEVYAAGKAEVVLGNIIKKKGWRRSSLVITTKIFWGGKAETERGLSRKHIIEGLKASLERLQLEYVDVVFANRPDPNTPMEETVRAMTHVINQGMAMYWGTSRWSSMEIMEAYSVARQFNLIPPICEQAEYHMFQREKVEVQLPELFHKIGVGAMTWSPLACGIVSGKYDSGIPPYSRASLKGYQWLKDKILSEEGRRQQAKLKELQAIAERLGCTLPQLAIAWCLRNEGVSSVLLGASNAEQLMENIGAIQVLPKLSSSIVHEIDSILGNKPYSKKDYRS
Test [5] has the same target. Briefly: enhancers of rat Kvbeta2 NADPH turnover – biochemical, NADPH fluorescence, primary screen (AID 623;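 active = NADPH fluorescence slope more negative than the mean of all samples by about 3 SD, 99.7% confidence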;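 also: fluorescence intensity change per second fitted from 20 to 320 s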). Conditions: Recombinant KvBeta, NADPH fluorescence decrease slope, 10 min; at 10 µM; stronger effect = lower value.
Test [6] has as its target Alpha-2C adrenergic receptor (Homo sapiens) (UniProt P18825). Briefly: compounds altering alpha2C-coupled GIRK flux – cell-based, HEK293 alpha2C/GIRK1/2, thallium flux, primary screen (AID 624;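 active = fluorescence slope after compound addition differing from the mean of all screened samples at 99.7% confidence, in either direction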;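 also: slope of fluorescence ratio to pre-addition baseline per second over 15 to 24 s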). To be noted: thallium flux BTC fluorescence, at 10 µM, actives lie on both sides.
Test [7] can be described thus: inhibitors of larval lipid processing in zebrafish, primary screen, whole organism, PED6 fluorescence, gall bladder and intestine (AID 686;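 active = a full or partial loss of lipid-probe fluorescence in the fish gall bladder, intestine or both, judged by eye; inactive = no fluorescence loss, or compound toxic to the fish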;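 also: larvae 5 to 7 days old with five fish per well; signal comes from phospholipase A2 cleavage of quenched PED6 carried via bile; overnight exposure to compound and PED6 before scoring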). To be noted: Zebrafish larvae PED6 lipid processing, fluorescence scoring; screened at 20 µM (by protocol). Summed up:
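System: live zebrafish larvae aged 5-7 days, whole organism; measure: graded gall bladder and intestinal fluorescence inhibition per well; incubation: overnight exposure; reagent: ingested quenched lipid PED6 at 100 nM; signal: By-eye fluorescence microscopy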

The nature of test [8]: blockers of RIG-like receptor reporter activation – cell-based, Sendai virus stimulus, luciferase, 10K MLSCN set, TLR/RLR signaling modifier project, primary screen (AID 602276;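 active = inhibition at or above 50% at 10 µM; inactive = inhibition below 50%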;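 also: firefly luciferase from ISG56 promoter only with Renilla not read in this screen; 0% = Sendai virus plus DMSO and 100% = medium plus DMSO without virus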). Conditions: HEK293 RL24 IRF3 luciferase reporter, at 10 µM, stronger effect = higher value. On the technique in general: A reporter such as luciferase makes a cellular process visible.
A short description of test [9]: TLR3 IRF3 reporter activation blockers – cell-based, poly I:C stimulus, luciferase, 10K MLSCN set, primary screen (AID 602277;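 active = inhibition of the reporter signal at or above 50%; inactive = inhibition below 50%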). Conditions: HEK293-TLR3 RL24 IRF3 luciferase reporter, at 10 µM, stronger effect = higher value.

SMILES strings stand for the structures. Calls of active or inactive are those of the source.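 The calls were made as follows, unless noted: active = visual image review flags a hit and inhibition of aggregation exceeds 20%; inconclusive = visual hit but inhibition at or below 20%; inactive = no hit on visual image review.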

Chain of Alpha-2C adrenergic receptor (Homo sapiens) (P18825 whole entry, looked up): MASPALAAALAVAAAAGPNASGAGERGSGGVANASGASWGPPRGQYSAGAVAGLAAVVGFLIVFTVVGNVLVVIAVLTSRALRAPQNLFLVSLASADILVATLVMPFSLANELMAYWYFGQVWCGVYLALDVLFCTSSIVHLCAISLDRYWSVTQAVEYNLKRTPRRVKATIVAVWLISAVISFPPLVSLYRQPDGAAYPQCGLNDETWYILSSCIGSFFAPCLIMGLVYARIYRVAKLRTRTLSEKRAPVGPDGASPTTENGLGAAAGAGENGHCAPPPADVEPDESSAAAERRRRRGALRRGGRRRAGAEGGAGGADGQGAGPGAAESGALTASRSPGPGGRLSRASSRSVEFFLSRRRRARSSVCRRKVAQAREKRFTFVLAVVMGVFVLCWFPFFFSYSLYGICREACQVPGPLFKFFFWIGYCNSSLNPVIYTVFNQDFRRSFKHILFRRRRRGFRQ

As a reminder, the inhibition is the drop in the measured response relative to a control, in per cent. Regarding `COc1ccccc1CC(=O)NCC1CCCO1` (configuration not stated), the cell count in test [1] turned out to be 346. Further, the inhibition in test [1] is -15.9% (inactive); in [3], -2.8% (inactive); in [8], 11.5% (inactive); in test [9] it was 17.7% (inactive). For the same molecule, the inhibition of aggregation in test [2] was 8.9% (inactive). Besides, the values for the nuclei count in [2] and in test [3] were 107% and 130%, respectively. In [4], the fluorescence slope was -0.329 (inactive). In addition, the NADPH fluorescence slope in [5] was -4.4e-05 (inactive). The slope in [6] was 0.00554 (inactive). Also, in test [7], the outcome was inactive.

As to `Cc1ccc(C(=O)Nc2c(C(=O)N3CCOCC3)cnn2-c2ccccc2)cc1`, the cell count in [1] amounted to 354. Also, the inhibition in test [1] is 5.4% (inactive); in test [3], -6.5% (inactive); in test [8], 14% (inactive); in test [9], 15.4% (inactive). Moreover, in test [2], the inhibition of aggregation was -0.9% (inactive). Further, the nuclei count in [2] amounted to 102%; in [3], 105%. In addition, the fluorescence slope in test [4] was -0.321 (inactive). The NADPH fluorescence slope in [5] was -3.7e-05 (inactive). Also, in [6], the slope was 0.00471 (inactive). The molecule was classed as inactive in test [7].

For `C#CCSc1nc(-c2cccs2)ccc1C#N`, the cell count in test [1] came out at 340. Further, the inhibition in [1] is -1% (inactive); in test [3], -85.2% (inactive); in [8], -10.7% (inactive); in [9] it was 5.18% (inactive). Besides, the inhibition of aggregation in test [2] is -15% (inactive). Further, the nuclei count in test [2] was 92.8%; in test [3], 112%. The fluorescence slope in test [4] is -0.5 (inactive). The NADPH fluorescence slope in test [5] is 5.7e-06 (inactive). Moreover, the slope in [6] is 0.00646 (inactive). The outcome in [7] was inactive.

Take `Cc1cn(C2CC3OCC3O2)c(=O)[nH]c1=O` (configuration not stated): in [1], the cell count was 381. For the same molecule, the inhibition in [1] is 2.5% (inactive); in [3], 30.5% (inactive); in test [8], -0.457% (inactive); in [9], 5.51% (inactive). Besides, the inhibition of aggregation in test [2] was 0.6% (inactive). Further, the nuclei count in test [2] was found to be 98.5%; in test [3], 98.4%. For the same molecule, the fluorescence slope in test [4] is -0.399 (inactive). Moreover, the NADPH fluorescence slope in test [5] was 1.2e-05 (inactive). Moreover, the slope in test [6] is 0.00591 (inactive). The result in test [7] was inactive.

In the case of `COc1cc(C(=O)NCC(=O)OCC(=O)c2ccc[nH]2)cc(OC)c1OC`, the cell count in test [1] stood at 383. Moreover, the inhibition in [1] is -23% (inactive); in test [3], -64.2% (inactive); in [8], 13.9% (inactive); in test [9] it was 16.7% (inactive). Further, in test [2], the inhibition of aggregation is 10.7% (inactive). In addition, the figures for the nuclei count in test [2] and in [3] were 101% and 107%, respectively. Further, in [4], the fluorescence slope was -0.458 (inactive). In addition, the NADPH fluorescence slope in test [5] is -4.1e-05 (inactive). Besides, in test [6], the slope was 0.00501 (inactive). In addition, the molecule was called inactive in test [7].

For `CC(C)(C)C(=O)OCC1OC(n2cnc(C(N)=O)n2)C(O)C1O` (configuration not stated), the cell count in [1] was 468. Further, the inhibition was -8.7% (inactive) in test [1], 49.3% (inactive) in test [3], 5.04% (inactive) in test [8] and 4.14% (inactive) in [9]. For the same molecule, the inhibition of aggregation in [2] is 7.9% (inactive). Moreover, the values for the nuclei count in [2] and in [3] were 88.9% and 88%, respectively. Also, the fluorescence slope in test [4] was -0.382 (inactive). For the same molecule, the NADPH fluorescence slope in test [5] is 8.9e-07 (inactive). Moreover, the slope in [6] is 0.00529 (inactive). In addition, in [7], the result was inactive.

For `COc1cc(C)c(Br)cc1S(=O)(=O)N1CCOCC1`, the cell count in test [1] was 397. The inhibition is 6.3% (inactive) in [1], -68.9% (inactive) in test [3], 11.9% (inactive) in [8] and 4.48% (inactive) in test [9]. Further, the inhibition of aggregation in [2] was 3.4% (inactive). For the same molecule, the nuclei count amounted to 106% in test [2] and 126% in [3]. In addition, the fluorescence slope in test [4] was -0.461 (inactive). Moreover, the NADPH fluorescence slope in test [5] was -4.2e-05 (inactive). Moreover, the slope in test [6] is 0.00698 (inactive). Besides, the call in [7] was inactive.

With `CC(C)NC(=O)c1ccccc1NC(=O)CCS(=O)(=O)Cc1ccccc1`, in test [1], the cell count was determined as 560. Moreover, the inhibition in test [1] is 6.6% (inactive); in test [3] it was -26% (inactive); in [8], -21.6% (inactive); in test [9] it was -8.53% (inactive). In addition, in test [2], the inhibition of aggregation is -10% (inactive). The nuclei count was found to be 108% in test [2] and 107% in test [3]. Also, the fluorescence slope in test [4] was -0.516 (inactive). Moreover, the NADPH fluorescence slope in test [5] is 2.6e-05 (inactive). For the same molecule, the slope in test [6] was 0.00472 (inactive). Also, the call in test [7] was inactive.

Turning to `O=C1c2ccccc2NC(c2cccc(F)c2)N1Cc1ccco1` (configuration not stated), the cell count in test [1] was 586. Besides, the inhibition in [1] is -32.4% (inactive); in [3], -0.5% (inactive); in test [8], 16.4% (inactive); in test [9], 17.8% (inactive). Besides, the inhibition of aggregation in test [2] was 10.2% (inactive). Besides, the nuclei count in [2] came to 106%; in test [3] it was 107%. Besides, in test [4], the fluorescence slope was -0.308 (inactive). Also, in [5], the NADPH fluorescence slope is -2.7e-05 (inactive). The slope in test [6] was 0.00344 (inactive). Also, the molecule was classed as inactive in [7].

As to `CC(=O)c1ccc(N2CCN(C(=O)c3cc(C)on3)CC2)cc1`, in test [1], the cell count came out at 319. Further, the inhibition in test [1] was 0% (inactive); in test [3] it was 40.6% (inactive); in test [8], 2.68% (inactive); in test [9], -0.354% (inactive). In addition, the inhibition of aggregation in test [2] is 18.7% (inactive). In addition, the nuclei count in test [2] turned out to be 102%; in test [3], 80.7%. Also, in test [4], the fluorescence slope is -0.465 (inactive). Further, the NADPH fluorescence slope in [5] was -4.5e-05 (inactive). The slope in test [6] is 0.00513 (inactive). Further, in test [7], the molecule was classed as inactive.

Regarding `CC(N)C12CC3CC(C1)CC(C(C)N)(C3)C2` (configuration not stated), the cell count in test [1] stood at 394. Besides, the inhibition is 3% (inactive) in [1], -14.3% (inactive) in test [3], 13.4% (inactive) in [8] and 13.6% (inactive) in test [9]. Further, the inhibition of aggregation in test [2] is -16.2% (inactive). In addition, the nuclei count in test [2] stood at 102%; in [3], 103%. Also, the fluorescence slope in test [4] is -0.38 (inactive). For the same molecule, the NADPH fluorescence slope in test [5] was -6.5e-05 (inactive). For the same molecule, the slope in test [6] was 0.00438 (inactive). Moreover, the outcome in test [7] was inactive.
